Assays:
[1] = Clearance adjusted for unbound fraction in Sprague-Dawley rat at 1 mg/kg, iv administered as 30 mins infusion by LC/MS/MS analysis; format: ADME, organism-based; settings: in vivo, 0.5 h
Cytochrome P450 3A4 = Cytochrome P450 3A4 (Homo sapiens, UniProt P08684); test: Time dependent inhibition of CYP3A4 (unknown origin) up to 100 uM preincubated up to 15 mins followed by 7-benzyloxy-trifluoromethylcoumarin substrate and NADPH addition by fluorescence assay; format: ADME
[2] = MRT in Sprague-Dawley rat at 1 mg/kg, iv or 2 mg/kg, po by LC/MS/MS analysis; format: ADME, organism-based; settings: in vivo
[3] = biological target: Transient receptor potential cation channel subfamily A member 1 (Homo sapiens, UniProt O75762); test: Antagonist activity at TRPA1 (unknown origin)
Transient receptor potential cation channel subfamily A member 1, sequence (O75762 whole entry): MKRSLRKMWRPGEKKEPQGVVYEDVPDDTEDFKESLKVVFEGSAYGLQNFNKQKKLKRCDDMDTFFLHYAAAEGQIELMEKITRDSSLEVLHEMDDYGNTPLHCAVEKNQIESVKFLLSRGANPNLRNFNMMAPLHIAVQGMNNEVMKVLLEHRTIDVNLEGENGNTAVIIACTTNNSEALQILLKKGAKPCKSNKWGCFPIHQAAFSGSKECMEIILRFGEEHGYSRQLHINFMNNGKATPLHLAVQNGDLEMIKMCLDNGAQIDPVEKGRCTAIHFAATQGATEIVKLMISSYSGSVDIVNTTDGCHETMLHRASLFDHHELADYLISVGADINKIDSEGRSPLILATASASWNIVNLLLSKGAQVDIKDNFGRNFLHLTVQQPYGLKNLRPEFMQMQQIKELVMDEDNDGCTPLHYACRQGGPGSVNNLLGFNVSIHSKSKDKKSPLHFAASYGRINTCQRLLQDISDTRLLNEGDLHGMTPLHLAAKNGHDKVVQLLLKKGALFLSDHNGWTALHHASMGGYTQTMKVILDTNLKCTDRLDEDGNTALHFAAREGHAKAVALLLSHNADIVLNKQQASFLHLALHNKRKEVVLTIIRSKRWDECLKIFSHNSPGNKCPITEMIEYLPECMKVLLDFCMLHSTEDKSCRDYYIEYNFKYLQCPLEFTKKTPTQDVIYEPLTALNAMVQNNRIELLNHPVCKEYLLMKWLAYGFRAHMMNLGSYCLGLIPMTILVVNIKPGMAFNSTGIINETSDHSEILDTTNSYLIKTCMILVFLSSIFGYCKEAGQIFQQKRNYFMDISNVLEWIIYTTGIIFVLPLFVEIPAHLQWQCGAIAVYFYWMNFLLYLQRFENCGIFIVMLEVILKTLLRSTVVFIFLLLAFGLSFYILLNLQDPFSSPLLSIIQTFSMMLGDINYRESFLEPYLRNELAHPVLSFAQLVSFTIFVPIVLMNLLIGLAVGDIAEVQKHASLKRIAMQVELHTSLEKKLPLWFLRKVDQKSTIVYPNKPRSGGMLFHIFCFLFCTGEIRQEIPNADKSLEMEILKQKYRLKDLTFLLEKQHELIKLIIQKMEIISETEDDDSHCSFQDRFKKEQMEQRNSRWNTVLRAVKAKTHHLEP

[4] = biological target: Transient receptor potential cation channel subfamily V member 1 (Homo sapiens, UniProt Q8NER1); test: Antagonist activity at TRPV1 (unknown origin)
Transient receptor potential cation channel subfamily V member 1, sequence (Q8NER1 whole entry): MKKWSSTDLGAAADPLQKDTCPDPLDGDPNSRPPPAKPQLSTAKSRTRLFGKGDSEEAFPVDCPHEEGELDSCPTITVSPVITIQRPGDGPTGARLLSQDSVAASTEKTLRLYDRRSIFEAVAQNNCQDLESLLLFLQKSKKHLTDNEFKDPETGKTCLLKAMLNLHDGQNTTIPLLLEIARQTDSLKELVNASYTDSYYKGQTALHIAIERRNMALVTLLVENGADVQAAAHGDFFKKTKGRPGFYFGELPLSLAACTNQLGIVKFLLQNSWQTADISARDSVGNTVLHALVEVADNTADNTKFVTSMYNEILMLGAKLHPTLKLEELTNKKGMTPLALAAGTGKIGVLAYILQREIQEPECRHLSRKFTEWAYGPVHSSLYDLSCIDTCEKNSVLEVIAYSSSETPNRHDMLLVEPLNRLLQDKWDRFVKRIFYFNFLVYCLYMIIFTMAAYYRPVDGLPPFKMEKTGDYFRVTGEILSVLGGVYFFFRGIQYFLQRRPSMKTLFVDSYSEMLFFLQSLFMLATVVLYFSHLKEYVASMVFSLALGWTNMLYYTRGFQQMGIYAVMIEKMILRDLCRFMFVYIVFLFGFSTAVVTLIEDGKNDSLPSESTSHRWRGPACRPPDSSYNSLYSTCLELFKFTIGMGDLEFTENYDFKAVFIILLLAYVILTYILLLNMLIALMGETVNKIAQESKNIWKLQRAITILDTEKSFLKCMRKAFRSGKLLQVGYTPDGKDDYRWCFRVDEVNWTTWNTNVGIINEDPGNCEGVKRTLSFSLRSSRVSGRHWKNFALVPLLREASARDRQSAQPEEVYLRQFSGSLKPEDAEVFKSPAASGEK

TRPC3/TRPC6 = biological target: T1, TRPC3/TRPC6 (Homo sapiens, UniProt Q13507+Q9Y210); test: Antagonist activity at TRPC3/TRPC6 (unknown origin); format: protein-complex assay
T1 sequence (Q9Y210 whole entry): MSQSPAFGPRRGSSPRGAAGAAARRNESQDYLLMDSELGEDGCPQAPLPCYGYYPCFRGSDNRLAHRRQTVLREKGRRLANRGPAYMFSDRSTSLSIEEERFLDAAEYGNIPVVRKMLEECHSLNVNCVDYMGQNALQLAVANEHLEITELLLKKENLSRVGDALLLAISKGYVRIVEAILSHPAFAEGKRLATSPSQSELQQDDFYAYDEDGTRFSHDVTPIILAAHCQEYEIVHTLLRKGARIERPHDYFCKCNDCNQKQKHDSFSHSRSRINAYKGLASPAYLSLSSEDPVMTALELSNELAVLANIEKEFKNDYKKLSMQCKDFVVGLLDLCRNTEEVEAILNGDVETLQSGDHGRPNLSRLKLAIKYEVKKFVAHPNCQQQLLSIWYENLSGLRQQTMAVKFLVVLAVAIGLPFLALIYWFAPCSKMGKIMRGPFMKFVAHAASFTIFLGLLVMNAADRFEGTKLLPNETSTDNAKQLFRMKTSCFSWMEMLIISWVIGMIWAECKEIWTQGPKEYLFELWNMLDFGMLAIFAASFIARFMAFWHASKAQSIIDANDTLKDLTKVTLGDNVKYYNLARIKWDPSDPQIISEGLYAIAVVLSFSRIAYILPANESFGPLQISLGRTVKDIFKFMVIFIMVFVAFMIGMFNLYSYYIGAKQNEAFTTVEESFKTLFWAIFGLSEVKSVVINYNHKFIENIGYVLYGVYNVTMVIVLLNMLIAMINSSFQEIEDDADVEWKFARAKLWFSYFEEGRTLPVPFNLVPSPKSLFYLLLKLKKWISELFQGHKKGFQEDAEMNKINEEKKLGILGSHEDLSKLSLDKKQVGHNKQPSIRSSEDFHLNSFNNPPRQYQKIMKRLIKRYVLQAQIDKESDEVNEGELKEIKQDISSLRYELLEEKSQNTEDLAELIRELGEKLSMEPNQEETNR
T1 sequence (Q13507 whole entry): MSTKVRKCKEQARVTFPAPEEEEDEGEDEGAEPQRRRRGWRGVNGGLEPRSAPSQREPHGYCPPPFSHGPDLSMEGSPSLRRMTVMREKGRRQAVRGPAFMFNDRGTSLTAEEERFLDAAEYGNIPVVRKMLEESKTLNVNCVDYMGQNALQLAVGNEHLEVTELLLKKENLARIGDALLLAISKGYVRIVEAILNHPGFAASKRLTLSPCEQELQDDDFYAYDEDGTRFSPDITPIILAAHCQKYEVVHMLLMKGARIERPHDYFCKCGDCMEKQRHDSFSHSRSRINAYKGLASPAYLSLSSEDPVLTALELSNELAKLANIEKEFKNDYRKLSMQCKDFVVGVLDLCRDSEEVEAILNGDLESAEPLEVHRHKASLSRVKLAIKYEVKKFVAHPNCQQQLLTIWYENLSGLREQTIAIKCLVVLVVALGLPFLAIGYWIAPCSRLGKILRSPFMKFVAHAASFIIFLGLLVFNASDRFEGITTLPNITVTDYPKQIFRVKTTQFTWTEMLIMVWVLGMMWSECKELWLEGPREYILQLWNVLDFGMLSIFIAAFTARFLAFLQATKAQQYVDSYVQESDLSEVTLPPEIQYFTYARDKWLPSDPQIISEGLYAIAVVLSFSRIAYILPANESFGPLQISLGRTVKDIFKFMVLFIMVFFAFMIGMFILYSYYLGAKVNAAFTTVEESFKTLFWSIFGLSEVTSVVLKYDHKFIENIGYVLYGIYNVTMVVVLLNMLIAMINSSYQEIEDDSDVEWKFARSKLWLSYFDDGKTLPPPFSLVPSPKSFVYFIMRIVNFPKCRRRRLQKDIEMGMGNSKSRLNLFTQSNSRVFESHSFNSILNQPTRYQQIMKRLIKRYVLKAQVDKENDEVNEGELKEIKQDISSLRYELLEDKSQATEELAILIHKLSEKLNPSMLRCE

[5] = biological target: Transient receptor potential cation channel subfamily V member 4 (Rattus norvegicus, UniProt Q9ERZ8); test: Antagonist activity at rat TRPV4 expressed in BHK/AC9 cells assessed as inhibition of GSK634775-induced […] pre-incubated for 10 mins followed by agonist addition by Fluo-4-AM dye-based FLIPR assay; format: cell-based
Transient receptor potential cation channel subfamily V member 4 (Rattus norvegicus, UniProt Q9ERZ8), sequence (Q9ERZ8 whole entry, the tested form may be a part): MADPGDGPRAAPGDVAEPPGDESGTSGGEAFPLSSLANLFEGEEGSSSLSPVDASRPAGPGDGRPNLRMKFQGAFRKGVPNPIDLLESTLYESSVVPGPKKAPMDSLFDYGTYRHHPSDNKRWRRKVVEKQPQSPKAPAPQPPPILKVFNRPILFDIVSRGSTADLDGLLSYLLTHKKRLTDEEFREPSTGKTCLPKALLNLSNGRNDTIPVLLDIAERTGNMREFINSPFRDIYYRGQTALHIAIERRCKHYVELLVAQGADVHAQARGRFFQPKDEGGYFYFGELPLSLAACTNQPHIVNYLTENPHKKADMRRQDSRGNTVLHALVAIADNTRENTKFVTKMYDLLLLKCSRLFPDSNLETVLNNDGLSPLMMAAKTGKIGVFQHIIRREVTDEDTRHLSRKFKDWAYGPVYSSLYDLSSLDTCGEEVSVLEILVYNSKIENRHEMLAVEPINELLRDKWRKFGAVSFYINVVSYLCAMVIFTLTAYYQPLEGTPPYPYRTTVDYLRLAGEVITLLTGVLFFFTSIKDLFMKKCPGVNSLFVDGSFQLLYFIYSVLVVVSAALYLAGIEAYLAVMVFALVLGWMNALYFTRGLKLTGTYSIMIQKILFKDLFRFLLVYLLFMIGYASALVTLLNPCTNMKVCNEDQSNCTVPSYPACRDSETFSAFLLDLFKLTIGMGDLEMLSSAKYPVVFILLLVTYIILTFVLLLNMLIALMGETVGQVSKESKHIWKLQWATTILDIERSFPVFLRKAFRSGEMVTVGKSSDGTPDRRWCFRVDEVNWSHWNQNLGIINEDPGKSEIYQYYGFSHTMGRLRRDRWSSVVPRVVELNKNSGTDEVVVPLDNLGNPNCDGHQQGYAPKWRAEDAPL

[6] = Fraction unbound in Sprague-Dawley rat heart failure-induced pulmonary edema model at 0.02 to 0.21 ug/kg, iv bolus loading dose followed by 0.3 to 2.3 ug/kg/min, iv continuous infusion dose for 60 mins; format: ADME, organism-based; settings: in vivo
[7] = AUC (0 to t) in rat at 2.4 mg/kg, po; format: ADME, organism-based; settings: in vivo
[8] = AUC (0 to t) in dog at 30 mg/kg, po; format: ADME, organism-based, Canis lupus familiaris; settings: in vivo
[9] = biological target: Transient receptor potential cation channel subfamily V member 4 (Homo sapiens, UniProt Q9HBA0); test: Antagonist activity at human TRPV4 expressed in BHK/AC9 cells assessed as inhibition of GSK634775-induced […] pre-incubated for 10 mins followed by agonist addition by Fluo-4-AM dye-based FLIPR assay; format: cell-based
Transient receptor potential cation channel subfamily V member 4 (Homo sapiens, UniProt Q9HBA0), sequence (Q9HBA0 whole entry, the tested form may be a part): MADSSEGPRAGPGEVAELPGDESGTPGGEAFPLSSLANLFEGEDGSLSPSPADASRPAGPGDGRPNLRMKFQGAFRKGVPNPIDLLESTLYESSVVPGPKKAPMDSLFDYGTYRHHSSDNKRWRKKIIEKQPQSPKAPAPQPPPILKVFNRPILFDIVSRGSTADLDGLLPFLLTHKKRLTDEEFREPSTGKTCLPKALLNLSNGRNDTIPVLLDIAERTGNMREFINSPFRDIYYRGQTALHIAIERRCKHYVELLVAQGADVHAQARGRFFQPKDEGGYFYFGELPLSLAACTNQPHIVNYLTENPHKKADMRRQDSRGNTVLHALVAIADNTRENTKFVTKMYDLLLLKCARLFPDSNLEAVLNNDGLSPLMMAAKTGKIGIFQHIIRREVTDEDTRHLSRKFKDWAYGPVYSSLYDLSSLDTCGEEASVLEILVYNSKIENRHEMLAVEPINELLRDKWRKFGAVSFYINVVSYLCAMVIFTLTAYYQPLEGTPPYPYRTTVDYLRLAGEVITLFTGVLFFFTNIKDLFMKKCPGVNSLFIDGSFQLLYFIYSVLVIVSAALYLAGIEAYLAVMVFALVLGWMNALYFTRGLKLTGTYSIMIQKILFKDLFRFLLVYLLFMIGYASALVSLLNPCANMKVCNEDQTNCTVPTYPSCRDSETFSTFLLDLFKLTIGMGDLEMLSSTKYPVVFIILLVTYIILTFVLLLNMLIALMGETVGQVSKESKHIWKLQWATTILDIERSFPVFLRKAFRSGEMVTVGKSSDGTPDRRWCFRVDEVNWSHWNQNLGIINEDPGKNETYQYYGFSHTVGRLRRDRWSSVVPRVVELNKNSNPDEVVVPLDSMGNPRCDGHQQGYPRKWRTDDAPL

[10] = Plasma concentration in Sprague-Dawley rat heart failure-induced pulmonary edema model at 0.02 ug/kg, iv bolus loading dose followed by 0.3 ug/kg/min, iv continuous infusion dose for 60 mins; format: ADME, organism-based; settings: 2e-05 mg/kg
[11] = Plasma concentration in Sprague-Dawley rat heart failure-induced pulmonary edema model at 0.07 ug/kg, iv bolus loading dose followed by 0.8 ug/kg/min, iv continuous infusion dose for 60 mins; format: ADME, organism-based; settings: 7e-05 mg/kg
Rattus norvegicus = test: Reversal of heart failure-induced pulmonary edema in Sprague-Dawley rat assessed as inhibition of GSK1016790A-induced increase in lung wet weight to body weight ratio at 0.21 ug/kg, iv bolus loading dose followed by 2.3 ug/kg/min, iv continuous infusion dose for 60 mins prior to agonist administration relative to control; format: functional
Method in brief: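 Rats given vehicle or antagonist by i.v. infusion, then agonist GSK1016790A i.v. at 10 µg/kg/min for 10 min (100 µg/kg total). Edema scored as wet lung weight/body weight ratio against naïve animals; inhibition computed from the agonist response; mean ± SEM.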

Cytochrome P450 3A4, sequence (P08684 whole entry): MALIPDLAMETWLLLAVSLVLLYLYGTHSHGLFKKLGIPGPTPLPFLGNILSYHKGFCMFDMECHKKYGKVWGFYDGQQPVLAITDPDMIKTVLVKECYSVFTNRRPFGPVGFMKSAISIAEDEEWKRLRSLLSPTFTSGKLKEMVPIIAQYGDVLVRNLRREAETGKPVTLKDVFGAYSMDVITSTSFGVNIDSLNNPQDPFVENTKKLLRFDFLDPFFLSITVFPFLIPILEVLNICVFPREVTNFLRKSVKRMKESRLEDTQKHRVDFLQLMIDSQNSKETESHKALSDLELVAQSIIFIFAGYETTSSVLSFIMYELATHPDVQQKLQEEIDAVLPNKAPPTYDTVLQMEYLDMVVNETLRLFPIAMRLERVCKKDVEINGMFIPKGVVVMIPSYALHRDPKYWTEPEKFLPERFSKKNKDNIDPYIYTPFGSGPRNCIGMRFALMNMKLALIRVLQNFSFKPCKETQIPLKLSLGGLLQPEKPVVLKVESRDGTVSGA

N#Cc1ccc(S(=O)(=O)N2C[C@H](S(=O)(=O)c3ccc(Cl)cc3)[C@](O)(CO)C2)c(Cl)c1
CL free [1]: 12 mL/min/kg
TDI (Cytochrome P450 3A4): Not Active
MRT [2]: 1.6 h
IC50 [3]: > 30000 nM
IC50 [4]: > 30000 nM
IC50 (TRPC3/TRPC6): > 30000 nM
IC50 [5]: 4 nM
fraction unbound at 1 h [6]: 0.042
AUC(0-t) [7]: 1100 ng·h/mL
AUC(0-t) [8]: 90000 ng·h/mL
IC50 [9]: 3.2 nM
concentration at 1 h [10]: 14 nM
concentration at 1 h [11]: 52 nM
inhibition (INH) (Rattus norvegicus): 99%
